# Source: PubChem BioAssay
# Rows were chosen to be rich in hits. Some 2.3% of all compounds tested hit in one or more screens of this group.
# HNF4A DNA FP – change in binding of human HNF4 alpha to DNA. P41235. HNF4a-FITC DNA binding, fluorescence polarization, 1 h. activity change, % at 10 µM. actives 0.3% (n = 360,000). AID 1224865; in the data active = activity change above about 30%, passing the limit was not always enough
# CSN deneddyl inh – CSN deneddylation inhibition; actives 0.38% (n = 360,000); inhibition, % at 12.5 µM; Q92905; AID 651999; Purified CSN, SCF-Nedd8-OG deneddylation, fluorescence polarization;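 active = pattern-corrected inhibition above about 35%, with an unprinted fluorescence ratio check between 0.5 and 1.5, limit read from the data, passing the limit was not always enough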;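 note: 0% = enzyme with substrate and 100% = substrate without enzyme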
# Target sequence (Q92905 whole entry, looked up, one chain of several): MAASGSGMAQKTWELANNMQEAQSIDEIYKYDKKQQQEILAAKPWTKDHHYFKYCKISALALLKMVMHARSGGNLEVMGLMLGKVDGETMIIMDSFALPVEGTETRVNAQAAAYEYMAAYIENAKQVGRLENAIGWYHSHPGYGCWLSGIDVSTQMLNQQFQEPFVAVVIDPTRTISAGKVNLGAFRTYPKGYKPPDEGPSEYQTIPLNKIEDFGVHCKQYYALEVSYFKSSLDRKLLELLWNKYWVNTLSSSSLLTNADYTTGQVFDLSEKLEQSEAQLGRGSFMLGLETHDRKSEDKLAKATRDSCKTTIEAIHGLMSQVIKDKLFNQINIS
#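 Assay system: Purified human Csn5 enzyme expressed in HEK293T cells | Amount: Enzyme 0.24 nM | Measured by: Fluorescence polarization readout | Medium: Tris/NaCl/DTT buffer, pH 7.5 | Compound dosing: One concentration, 12.5 µM, 0.25% DMSO | Times: 90 min incubation of compound, enzyme and substrate at room temperature | Control set: no-enzyme wells high, enzyme-with-substrate wells low | Read-out: % inhibition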
# TPT1 inhibitor – C. albicans TPT1 enzyme inhibition | inhibition, % at 5 µM | actives 0.81% (n = 300,000) | recombinant caTPT1, FP RNA substrate dephosphorylation;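 active = inhibition above the mean of all tested compounds plus 3 SD, set per screening campaign, cut at about 24% in these data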;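 note: plate controls were DMSO alone for no effect and ferristatin control at 100 nM for full effect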
# Rpn11 inh – Rpn11 (human) deubiquitinase inhibition; actives 0.59% (n = 360,000); calls only at 20 µM; AID 588493; human 26S proteasome, Ub4-pepOG fluorescence polarization; 20S core pre-blocked with epoxomicin;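 active = inhibition at 20 µM, scaled to each plate's controls, above about 33%, limit read from the data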
# CRFR2-BP antag – antagonists of CRF-binding protein/CRF-R2 receptor complex; HEK293 CRF-R2/CRF-BP, CRF-induced calcium fluorescence; actives 0.59% (n = 350,000); inhibition, % at 11.8 µM; AID 588475;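 active = inhibition of the ligand-induced calcium signal above about 50% at the single tested concentration, limit read from the data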
# CRFR2-BP ag – CRF-BP/CRF-R2 complex agonism. HEK293 CRF-R2/CRF-BP, calcium dye fluorescence (FLIPR); percent of saturating CRF peptide response. activation, % at 13.2 µM. actives 0.46% (n = 350,000);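 active = activation of at least 50%, plus an integration ratio under a set limit after plate pattern correction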;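 note: plate controls were neutral control wells without compound for no effect and CRF at EC100 for full effect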
# The depositor's hits bear a star; i = inactive; · = not tested or not shown; + = active, no number.
SMILES,HNF4A DNA FP,CSN deneddyl inh,TPT1 inhibitor,Rpn11 inh,CRFR2-BP antag,CRFR2-BP ag
O=[N+]([O-])c1cccc(-c2nc(-c3cccs3)c(-c3cccs3)[nH]2)c1,15,3,-1,i,-4,-1
COc1ccc(-c2csc(-c3ccc(C(=O)O)cc3)n2)cc1,3,-2,0,i,18,-2
Cc1ccnc(NC(=O)c2cccc(S(=O)(=O)N3CCN(c4ccccc4)CC3)c2)c1,5,2,1,i,4,0
CC(C)OC(=O)CC(=O)c1sc2nc3c(cc2c1N)CN(C)CC3,·,·,1,·,-72,103*
CN(Cc1ccccc1)C(=O)c1cccc(NC(=O)Cc2ccc(NC(=O)C3CCCN(C(=O)CCc4ccccc4)C3)cc2)c1 (stereo not given),2,-3,·,i,57*,4
Cn1nc([N+](=O)[O-])nc1Oc1ccccc1,0,-8,1,i,23,0
Nc1ccc(Oc2c(Cl)cccc2Cl)nc1,4,37*,0,i,-7,1
O=S(=O)(/C=C/c1ccccc1)n1cnc2ccccc21,0,3,-1,i,1,0
COc1ccc2[nH]cc(CCNS(=O)(=O)c3ccccc3)c2c1,0,60*,5,i,-4,-1
Cc1ccc(OCC(=O)Nc2cc(Cl)ccc2-n2cncn2)c(C)c1,3,-2,·,i,-4,-1
O=C(c1ccco1)N(Cc1ccc(Cl)cc1)C1CCS(=O)(=O)C1 (stereo not given),4,1,-2,i,-3,0
Cc1c(Cl)cccc1NC(=O)CSCc1cc(=O)[nH][nH]1,-1,-2,-3,i,5,2
CCc1nc(Nc2ccc(N3CCN(C(C)=O)CC3)cc2)c2oc3ccccc3c2n1,3,-1,-4,i,24,-1
CCCCON1C(=O)c2cccc3cccc(c23)C1=O,2,3,-2,i,99*,0
Cc1ccc(C(=O)NCC(c2ccc(F)cc2)N2CCOCC2)cc1 (stereo not given),77*,0,0,i,-2,0
COc1ccc(/C=C2/N=C3CCCCCN3C2=O)cc1,-1,-7,1,i,5,-1
CC(C)(C)C(=O)Cn1ncc(Br)c(Br)c1=O,5,2,·,i,27,-2
Cn1c(SCC(=O)N/N=C/c2cc([N+](=O)[O-])ccc2O)nnc1-c1ccccc1,-5,3,-1,i,-43,62*
N#Cc1ccc(/C=C/C(=O)c2ccco2)cc1,2,3,-1,i,-11,-2
COc1ccc2c(c1)c(C(=O)O)c(C)n2-c1ccc(Cl)cc1,-1,3,-2,i,106*,3
CCCCN(C)CC(O)Cn1cc(/C=C/C(=O)c2ccc(C)cc2)c2ccccc21 (stereo not given),7,14,18,+,-29,16
CC(=O)NS(=O)(=O)c1ccc(NC(=S)NC(=O)c2ccco2)cc1,14,93*,-5,i,0,0
COc1ccc(CCNC(=O)C(=O)NCC2OCCN2S(=O)(=O)c2ccc(Cl)cc2)cc1 (stereo not given),1,-2,0,i,15,0
CCCCNC(=O)c1cn(CC)c2ccc(S(=O)(=O)N3CCCCCC3)cc2c1=O,-2,2,0,i,60*,2
O=C(Nc1nnc(-c2ccccc2)o1)c1ccc(Cl)cc1,5,2,-4,i,73*,54*
SMILES,HNF4A DNA FP,CSN deneddyl inh,TPT1 inhibitor,Rpn11 inh,CRFR2-BP antag,CRFR2-BP ag
CCOC(=O)c1sc(NC(=O)c2cc(-c3ccccc3)nc3ccccc23)c(C#N)c1C,4,4,6,i,35,53*
O=C(Nc1ccncc1NC(=O)c1cccc([N+](=O)[O-])c1)c1cccc([N+](=O)[O-])c1,-5,41*,0,i,-4,0
O=C(NCc1ccccc1C(F)(F)F)c1cccc2c1C(=O)c1ccc(N3CCCCC3)cc1S2(=O)=O,4,9,·,i,-42,76*
Cc1ccc(-n2c(N)c(C(=O)N3CCCCC3)sc2=S)cc1,2,0,0,i,9,0
CCC1(c2ccccc2)NC(=O)N(CC(=O)Nc2ccc(OC)nc2)C1=O (stereo not given),-97,-30,-54,i,-62,93*
COc1cccc(N/C(N)=N/c2nc(CSc3ccccn3)cc(=O)[nH]2)c1,·,·,-2,·,·,·
CCOC(=O)COc1cc(=O)n(CC)c2ccccc12,-1,108*,-5,i,-23,-3
CN1C(=O)C2(N=c3ccccc3=N2)c2ccccc21,1,-2,1,i,68*,0
NC(=O)c1ccc(C2SCC(=O)N2Cc2ccccc2)cc1 (stereo not given),-2,-4,2,i,78*,-2
O=C1C=C(Nc2ccc(Cl)cc2)CC(c2ccc(Cl)cc2)C1 (stereo not given),1,2,2,i,5,-1
Cc1ccc(C2C=C(c3ccccc3OC(F)F)Nc3ncnn32)cc1 (stereo not given),-3,3,1,i,-20,29
COc1cccc2c1C(=O)c1c(O)c3c(c(O)c1C2=O)C[C@@](O)(C(=O)CO)C[C@@H]3O[C@H]1C[C@H](N)[C@@H](O)[C@H](C)O1,-42,-74,-169,i,-113,60*
COc1ccc(OCCCC(=O)Nc2nc(C)c(C(C)=O)s2)cc1,3,-5,-1,i,-9,-3
COc1ccc(OC)c(CNc2ccc([N+](=O)[O-])cc2C)c1,-5,-5,8,i,19,0
CCN1CCc2nc3sc(C(=O)N4CCc5ccccc5C4)c(N)c3cc2C1,0,-10,11,i,-3,0
O=C(COC(=O)C1CC2C=CC1C2)NCc1ccc(F)cc1 (stereo not given),-4,5,-5,i,12,0
O=C(C=Cc1ccccc1Cl)c1ccccc1,6,14,·,i,17,-4
O=c1cc(-c2ccc(O)cc2)oc2ccc3ccccc3c12,7,3,·,i,-6,1
O=C(CCCSc1ccccc1)Nc1nc(-c2ccco2)c(-c2ccco2)s1,8,43*,4,i,13,0
Cc1ccc(NS(=O)(=O)c2cccc3nsnc23)cc1,-2,4,-2,i,75*,-1
CCc1ccc(C(=O)Nc2ccc(OC)c(S(=O)(=O)N3CCCCC3)c2)cc1,3,-4,·,i,3,-1
